# Legend:
# Assay type in all cases: functional
# [1] = Cytotoxicity against human DU145 cells after 48 hrs by SRB assay; conditions: DU-145, 48 h
# How it was run: (§1)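 NCI-60 five-dose screen: compounds dissolved in DMSO/H2O, tested at five 10-fold dilutions (10^-4 to 10^-8 M) for 48 h. Growth measured by sulforhodamine B optical density at time zero and after 48 h drug or vehicle exposure. Percentage growth calculated relative to control. GI50 is the molar concentration giving 50% reduction in net cell growth versus day-0 cell numbers.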
# [2] = test system: MCF7; test: Cytotoxicity against human MCF7 cells after 48 hrs by SRB assay; conditions: MCF7, 48 h; how it was run: as §1
# [3] = test system: MDA-MB-231; test: Cytotoxicity against human MDA-MB-231 cells after 48 hrs by SRB assay; conditions: MDA-MB-231, 48 h; how it was run: as §1
# [4] = Cytotoxicity against human Hs 578T cells after 48 hrs by SRB assay; how it was run: as §1
# [5] = Cytotoxicity against human BT549 cells after 48 hrs by SRB assay; conditions: BT-549, 48 h; how it was run: as §1
# [6] = test system: T47D; test: Cytotoxicity against human T47D cells after 48 hrs by SRB assay
# How it was run: (§2)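 NCI-60 five-dose screen. Compounds dissolved in DMSO/H2O and tested at five 10-fold dilutions (10^-4 to 10^-8 M) for 48 h. Growth read by sulforhodamine B optical density at time zero and after 48 h of exposure to compound or vehicle. Percent growth calculated against control. GI50 is the molar concentration giving 50% reduction in net cell growth relative to cell number on day 0.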
# [7] = test system: MDA-MB-468; test: Cytotoxicity against human MDA-MB-468 cells after 48 hrs by SRB assay; conditions: MDA-MB-468, 48 h; how it was run: as §1
# [8] = test system: CCRF-CEM; test: Cytotoxicity against human CCRF-CEM cells after 48 hrs by SRB assay; how it was run: as §1
# [9] = Cytotoxicity against human HL-60(TB) cells after 48 hrs by SRB assay; conditions: HL-60, 48 h; how it was run: as §1
# [10] = test system: K562; test: Cytotoxicity against human K562 cells after 48 hrs by SRB assay; conditions: K562, 48 h; how it was run: as §1
# [11] = Cytotoxicity against human MOLT4 cells after 48 hrs by SRB assay; conditions: MOLT-4, 48 h; how it was run: as §1
# [12] = Cytotoxicity against human RPMI8226 cells after 48 hrs by SRB assay; conditions: RPMI-8226, 48 h; how it was run: as §1
# [13] = test system: A549; test: Cytotoxicity against human A549 cells after 48 hrs by SRB assay; conditions: A549, 48 h; how it was run: as §1
# [14] = test system: EKVX; test: Cytotoxicity against human EKVX cells after 48 hrs by SRB assay
# How it was run: (§3)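 NCI-60 five-dose screen: compounds in DMSO/H2O tested at 10^-4 to 10^-8 M (10-fold steps) for 48 h. Cell mass read by sulforhodamine B optical density at time zero and after exposure to compound or vehicle. GI50 is the concentration giving 50% reduction in net cell growth relative to day-0 cell numbers.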
# [15] = Cytotoxicity against human HOP62 cells after 48 hrs by SRB assay; conditions: HOP-62, 48 h; how it was run: as §3
# [16] = Cytotoxicity against human HOP92 cells after 48 hrs by SRB assay; conditions: HOP-92, 48 h; how it was run: as §1
# [17] = test system: NCI-H226; test: Cytotoxicity against human NCI-H226 cells after 48 hrs by SRB assay; conditions: NCI-H226, 48 h; how it was run: as §1
# [18] = test system: NCI-H23; test: Cytotoxicity against human NCI-H23 cells after 48 hrs by SRB assay; conditions: NCI-H23, 48 h; how it was run: as §1
# [19] = test system: NCI-H460; test: Cytotoxicity against human NCI-H460 cells after 48 hrs by SRB assay; conditions: NCI-H460, 48 h; how it was run: as §1
# [20] = test system: NCI-H522; test: Cytotoxicity against human NCI-H522 cells after 48 hrs by SRB assay; conditions: NCI-H522, 48 h; how it was run: as §1
# [21] = Cytotoxicity against human COLO205 cells after 48 hrs by SRB assay; conditions: COLO 205, 48 h; how it was run: as §1
# [22] = Cytotoxicity against human HCC2998 cells after 48 hrs by SRB assay; conditions: HCC 2998, 48 h; how it was run: as §1
# [23] = Cytotoxicity against human HCT116 cells after 48 hrs by SRB assay; conditions: HCT-116, 48 h; how it was run: as §1
# [24] = Cytotoxicity against human HCT15 cells after 48 hrs by SRB assay; conditions: HCT-15, 48 h; how it was run: as §1
# [25] = test system: HT-29; test: Cytotoxicity against human HT-29 cells after 48 hrs by SRB assay; conditions: HT-29, 48 h; how it was run: as §1
# [26] = test system: KM12; test: Cytotoxicity against human KM12 cells after 48 hrs by SRB assay; conditions: KM12, 48 h; how it was run: as §1
# [27] = Cytotoxicity against human SW620 cells after 48 hrs by SRB assay; conditions: SW-620, 48 h; how it was run: as §1
# [28] = Cytotoxicity against human SF268 cells after 48 hrs by SRB assay; conditions: SF-268, 48 h; how it was run: as §1
# [29] = Cytotoxicity against human SF295 cells after 48 hrs by SRB assay; conditions: SF-295, 48 h; how it was run: as §1
# [30] = Cytotoxicity against human SF539 cells after 48 hrs by SRB assay; conditions: SF-539, 48 h; how it was run: as §1
# [31] = Cytotoxicity against human SNB19 cells after 48 hrs by SRB assay; conditions: SNB-19, 48 h; how it was run: as §1
# [32] = test system: U-251; test: Cytotoxicity against human U251 cells after 48 hrs by SRB assay; conditions: U-251, 48 h; how it was run: as §2
# [33] = Cytotoxicity against human LOXIMVI cells after 48 hrs by SRB assay; conditions: LOX IMVI; how it was run: as §1
# [34] = test system: Malme-3M; test: Cytotoxicity against human MALME-3M cells after 48 hrs by SRB assay; how it was run: as §3
# [35] = test system: M14; test: Cytotoxicity against human M14 cells after 48 hrs by SRB assay; conditions: M14, 48 h; how it was run: as §1
# [36] = test system: MDA-MB-435; test: Cytotoxicity against human MDA-MB-435 cells after 48 hrs by SRB assay; conditions: MDA-MB-435, 48 h; how it was run: as §1
# [37] = test system: SK-MEL-2; test: Cytotoxicity against human SK-MEL-2 cells after 48 hrs by SRB assay; conditions: SK-MEL-2, 48 h; how it was run: as §1
# [38] = test system: SK-MEL-28; test: Cytotoxicity against human SK-MEL-28 cells after 48 hrs by SRB assay; conditions: SK-MEL-28, 48 h; how it was run: as §1
# [39] = test system: SK-MEL-5; test: Cytotoxicity against human SK-MEL-5 cells after 48 hrs by SRB assay; conditions: SK-MEL-5, 48 h; how it was run: as §1
# [40] = Cytotoxicity against human UACC257 cells after 48 hrs by SRB assay; conditions: UACC-257, 48 h; how it was run: as §2
# [41] = Cytotoxicity against human UACC62 cells after 48 hrs by SRB assay; conditions: UACC-62, 48 h; how it was run: as §2
# [42] = Cytotoxicity against human IGROV1 cells after 48 hrs by SRB assay; conditions: IGROV-1, 48 h; how it was run: as §3
# [43] = Cytotoxicity against human OVCAR3 cells after 48 hrs by SRB assay; conditions: OVCAR-3, 48 h; how it was run: as §1
# [44] = Cytotoxicity against human OVCAR4 cells after 48 hrs by SRB assay; conditions: OVCAR-4, 48 h; how it was run: as §1
# [45] = Cytotoxicity against human OVCAR5 cells after 48 hrs by SRB assay; conditions: OVCAR-5, 48 h; how it was run: as §1
# [46] = Cytotoxicity against human OVCAR8 cells after 48 hrs by SRB assay; conditions: OVCAR-8, 48 h; how it was run: as §1
# [47] = Cytotoxicity against human NCI-ADR-RES cells after 48 hrs by SRB assay; how it was run: as §1
# [48] = Cytotoxicity against human SKOV3 cells after 48 hrs by SRB assay; conditions: SK-OV-3, 48 h; how it was run: as §1
# [49] = test system: 786-0; test: Cytotoxicity against human 786-0 cells after 48 hrs by SRB assay; conditions: 786-0, 48 h; how it was run: as §1
# [50] = test system: A498; test: Cytotoxicity against human A498 cells after 48 hrs by SRB assay; conditions: A498, 48 h; how it was run: as §1
# [51] = test system: ACHN; test: Cytotoxicity against human ACHN cells after 48 hrs by SRB assay; how it was run: as §1
# [52] = Cytotoxicity against human Caki1 cells after 48 hrs by SRB assay; conditions: CAKI-1, 48 h; how it was run: as §1
# [53] = Cytotoxicity against human RXF393 cells after 48 hrs by SRB assay; conditions: RXF 393, 48 h; how it was run: as §1
# [54] = test system: SN12C; test: Cytotoxicity against human SN12C cells after 48 hrs by SRB assay; how it was run: as §1
# [55] = Cytotoxicity against human TK10 cells after 48 hrs by SRB assay; conditions: TK-10, 48 h; how it was run: as §2
# [56] = Cytotoxicity against human UO31 cells after 48 hrs by SRB assay; conditions: UO-31, 48 h; how it was run: as §2
# [57] = Cytotoxicity against human PC3 cells after 48 hrs by SRB assay; conditions: PC-3, 48 h; how it was run: as §1
smiles,measurement,setting,value
COc1ccc(-c2n[nH]nc2-c2csc3ccccc23)cc1OC,GI50,[1],3.77 µM
same,GI50,[2],1450 nM
same,GI50,[3],3.21 µM
same,GI50,[4],2250 nM
same,GI50,[5],2170 nM
same,GI50,[6],2830 nM
same,GI50,[7],630 nM
same,GI50,[8],3.29 µM
same,GI50,[9],1700 nM
same,GI50,[10],516 nM
same,GI50,[11],3.05 µM
same,GI50,[12],3.64 µM
same,GI50,[13],4.52 µM
same,GI50,[14],3.42 µM
same,GI50,[15],2180 nM
same,GI50,[16],921 nM
same,GI50,[17],13.2 µM
same,GI50,[18],3.94 µM
same,GI50,[19],3.56 µM
same,GI50,[20],601 nM
same,GI50,[21],2820 nM
same,GI50,[22],4.21 µM
same,GI50,[23],2840 nM
same,GI50,[24],1670 nM
same,GI50,[25],2780 nM
same,GI50,[26],2280 nM
same,GI50,[27],3.09 µM
same,GI50,[28],3.69 µM
same,GI50,[29],2330 nM
same,GI50,[30],1840 nM
same,GI50,[31],4.67 µM
same,GI50,[32],2190 nM
same,GI50,[33],3.04 µM
same,GI50,[34],13.3 µM
same,GI50,[35],1950 nM
same,GI50,[36],337 nM
same,GI50,[37],1440 nM
same,GI50,[38],4.63 µM
same,GI50,[39],2830 nM
same,GI50,[40],10.9 µM
same,GI50,[41],2770 nM
same,GI50,[42],4.21 µM
same,GI50,[43],1940 nM
same,GI50,[44],6.33 µM
same,GI50,[45],7.91 µM
same,GI50,[46],4.24 µM
same,GI50,[47],2390 nM
same,GI50,[48],2370 nM
same,GI50,[49],3.26 µM
same,GI50,[50],2960 nM
same,GI50,[51],3.94 µM
same,GI50,[52],3.69 µM
same,GI50,[53],2110 nM
same,GI50,[54],8.8 µM
same,GI50,[55],2980 nM
same,GI50,[56],2780 nM
same,GI50,[57],3.08 µM

# — ChEMBL document CHEMBL3751743, “Synthesis and anti-cancer screening of novel heterocyclic-(2H)-1,2,3-triazoles as potential anti-cancer agents” (Medchemcomm, 2015)
